Reference: ChEMBL document CHEMBL1142827, “The identification and optimization of a N-hydroxy urea series of flap endonuclease 1 inhibitors” (Bioorg Med Chem Lett, 2005)

Experiments:
Assay type in all cases: functional, Homo sapiens
T-24 [1] = experiment: Percent of viable cells by survival assay (colony forming) in T24 bladder carcinoma cells at 1 uM in the presence of 200 uM MMS
Outline: (§1)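 Colony-forming survival assay in T24 bladder carcinoma cells. Compound was given alongside DMSO alone or methyl methanesulfonate (MMS) at 110, 150 or 200 μM. Survival is expressed relative to the DMSO-only control, set at 100. Values are the average of two independent experiments.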

T-24 [2] = experiment: Percent of viable cells by survival assay (colony forming) in T24 bladder carcinoma cells at 3 uM in the presence of DMSO; outline: as §1
T-24 [3] = experiment: Percent of viable cells by survival assay (colony forming) in T24 bladder carcinoma cells at 3 uM in the presence of 150 uM MMS; outline: as §1
T-24 [4] = experiment: Percent of viable cells by survival assay (colony forming) in T24 bladder carcinoma cells at 1 uM in the presence of 150 uM MMS; outline: as §1
T-24 [5] = experiment: Percent of viable cells by survival assay (colony forming) in T24 bladder carcinoma cells at 3 uM in the presence of 200 uM MMS; outline: as §1
T-24 [6] = experiment: Percent of viable cells by survival assay (colony forming) in T24 bladder carcinoma cells at 1 uM in the presence of DMSO; outline: as §1
T-24 [7] = experiment: Percent of viable cells by survival assay (colony forming) in T24 bladder carcinoma cells at 1 uM in the presence of 110 uM MMS; outline: as §1
T-24 [8] = experiment: Percent of viable cells by survival assay (colony forming) in T24 bladder carcinoma cells at 3 uM in the presence of 110 uM MMS; outline: as §1

Structure (SMILES): COc1cc(Cn2c(=O)n(O)c(=O)c3c(C)csc32)cc2c1OCO2
- Viable cells (T-24 [1]): 2%
- Viable cells (T-24 [2]): 86%
- Viable cells (T-24 [3]): 6%
- Viable cells (T-24 [4]): 12%
- Viable cells (T-24 [5]): 0%
- Viable cells (T-24 [6]): 100%
- Viable cells (T-24 [7]): 24%
- Viable cells (T-24 [8]): 11%

Structure (SMILES): O=c1c2sccc2n(CC2COc3ccccc3O2)c(=O)n1O (stereo unspecified)
- Viable cells (T-24 [1]): 4%
- Viable cells (T-24 [2]): 87%
- Viable cells (T-24 [3]): 5%
- Viable cells (T-24 [4]): 6%
- Viable cells (T-24 [5]): 4%
- Viable cells (T-24 [6]): 96%
- Viable cells (T-24 [7]): 18%
- Viable cells (T-24 [8]): 11%
